Experimental data of several laboratories.
Lines come from different studies, so protocols differ.
Target: Serine/threonine-protein kinase D3 (PRKD3, Homo sapiens, UniProt O94806)
One construct used (O94806 1-890): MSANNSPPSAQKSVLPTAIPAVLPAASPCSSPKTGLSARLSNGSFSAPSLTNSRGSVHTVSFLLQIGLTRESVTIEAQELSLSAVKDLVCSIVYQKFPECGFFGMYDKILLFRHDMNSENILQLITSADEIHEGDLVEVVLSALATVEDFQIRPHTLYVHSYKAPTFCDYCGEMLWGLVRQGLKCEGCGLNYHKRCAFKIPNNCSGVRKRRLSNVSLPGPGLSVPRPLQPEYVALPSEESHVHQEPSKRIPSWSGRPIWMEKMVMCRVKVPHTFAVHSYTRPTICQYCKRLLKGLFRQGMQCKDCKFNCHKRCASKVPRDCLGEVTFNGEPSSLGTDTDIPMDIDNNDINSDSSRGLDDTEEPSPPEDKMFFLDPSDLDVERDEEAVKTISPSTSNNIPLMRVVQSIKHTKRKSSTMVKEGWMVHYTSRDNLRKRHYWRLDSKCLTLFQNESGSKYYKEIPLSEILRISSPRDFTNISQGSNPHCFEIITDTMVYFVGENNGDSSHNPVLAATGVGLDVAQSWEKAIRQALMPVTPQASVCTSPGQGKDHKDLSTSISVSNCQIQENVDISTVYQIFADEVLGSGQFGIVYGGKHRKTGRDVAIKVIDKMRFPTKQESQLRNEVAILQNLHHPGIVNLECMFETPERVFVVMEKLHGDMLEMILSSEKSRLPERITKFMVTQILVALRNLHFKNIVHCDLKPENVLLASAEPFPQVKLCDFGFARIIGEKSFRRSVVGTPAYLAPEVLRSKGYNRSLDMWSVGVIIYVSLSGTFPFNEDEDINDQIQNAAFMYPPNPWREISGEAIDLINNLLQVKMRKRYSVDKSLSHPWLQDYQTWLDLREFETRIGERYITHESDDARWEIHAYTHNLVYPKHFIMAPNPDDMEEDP

The remaining binding of `C[C@H]1CCN(c2nccc(-c3cnn4ncccc34)n2)C1` is reported as 59% (binding; 1 µM).
The remaining binding of `O=C(NCC1CCOCC1)c1n[nH]cc1NC(=O)c1c(F)cccc1F` is reported as 97% (binding, competition with immobilised ligand; 1 µM).
`O=C(NCCCN1CCOCC1)c1ccc(Nc2nccc(-c3cc4ccccc4s3)n2)cc1` gave a remaining binding of 32% (binding, competition with immobilised ligand; 1 µM).
With `CNC(=O)[C@@H]1CC[C@@H](n2c(-c3ccc4cnccc4c3)nc3ccc(C(=O)NCc4cccc(C(N)=O)c4)cc32)C1` the remaining binding was 91% (binding, competition with immobilised ligand; 1 µM).
`CC1CCCN1c1nccc(-c2cnn3ncccc23)n1` (stereo not drawn) has a remaining binding of 97% (binding; 1 µM).
`c1cncc(-c2cccc(Nc3nccc(NC4CCCCC4)n3)c2)c1` has a remaining binding of 7.4% (binding, competition with immobilised ligand; 10 µM).
For `FC(F)(F)c1ccc2c(c1)nc(-c1cccnc1)n2C1CC1`, the remaining binding was 100% (cell-free assay, competition with immobilised ligand; 1 µM).
`N[C@@H]1CCN(c2nccc(-c3cnn4ncccc34)n2)C1` gave a remaining binding of 100% (binding; 1 µM).
For `Cc1nccc(COC(=O)N2C[C@@H]3[C@@H](CNC(=O)c4ccc5[nH]nnc5c4)[C@@H]3C2)n1`, the remaining binding was 100% (cell-free assay, competition with immobilised ligand; 1 µM).
The remaining binding of `Nc1ncc2c(n1)-c1c([nH]c3ccc(C#CC4CC4)cc13)CCCC2` is reported as 61% (binding, competition with immobilised ligand; 1 µM).
`CN(C)c1nccc(-c2cnn3ncccc23)n1` has a remaining binding of 100% (binding; 1 µM).
`CCN1CCN(Cc2ccc(C(=O)Nc3ccc(C)c(Oc4ccc5c(c4)CC(=O)N5)c3)cc2C(F)(F)F)CC1` has a remaining binding of 100% (binding, competition with immobilised ligand; 1 µM).
`F[C@@H]1CCN(c2nccc(-c3cnn4ncccc34)n2)C1` gave a remaining binding of 76% (binding; 1 µM).
`C[C@@H]1CN(c2cc(-c3n[nH]c4ccc(OC5(C)CC5)cc34)ncn2)C[C@H](C)O1` gave a remaining binding of 82% (cell-free assay, competition with immobilised ligand; 0.1 µM).
For `O=C(NCCCN1CCOCC1)c1ccc(Nc2ncc(Cl)c(-c3ccc(Cl)s3)n2)cc1`, the remaining binding was 20% (binding, competition with immobilised ligand; 1 µM).
For `Cc1c[nH]c2nccc(Oc3c(F)cc(Nc4cc(Cl)nc(N)n4)cc3F)c12`, the remaining binding was 100% (cell-free assay, competition with immobilised ligand; 0.1 µM).
`C=CC(=O)N1CCC(C(=O)NCC(=O)N2CCN(c3nc(-c4cnc(N)nc4C(F)F)nc(N4CCOCC4)n3)CC2)CC1` gave a remaining binding of 93% (binding, competition with immobilised ligand; 1 µM).
`CN(C)C(=O)Cn1cc(-c2nc(C3(c4ccc(-c5cnc(N)nc5)cc4)CC3)no2)cn1` has a remaining binding of 92% (cell-free assay, competition with immobilised ligand; 1 µM).
`CN(C)c1nccc(-c2cnc3ncccn23)n1` has a remaining binding of 100% (binding; 1 µM).
With `COc1cccc(CNC(=O)c2nc3scc(COCc4ccc(C(=O)O)cc4)c3c(=O)[nH]2)c1` the remaining binding was 100% (cell-free assay, competition with immobilised ligand; 1 µM).
The remaining binding of `O=C(c1ccc(Nc2ncc(Cl)c(-c3ccc(Cl)s3)n2)cc1)N1CCC(N2CCCC2)CC1` is reported as 3.6% (binding, competition with immobilised ligand; 1 µM).
